From ChEMBL document CHEMBL3804777, “Identification and Preclinical Pharmacology of BMS-986104: A Differentiated S1P1 Receptor Modulator in Clinical Trials” (ACS Med Chem Lett, 2016)
The source made the active and inactive calls. No cut-off for these calls is given here.

Legend:
[1] = Drug metabolism in BALB/c mouse whole blood assessed as whole blood phosphate area ratio at 10 uM after 4 hrs by LC/MS/MS analysis; format: ADME, tissue-based
Outline: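 Mouse whole blood incubated with the amino-alcohol prodrug; phosphorylated product measured by LC/MS/MS after 4 h to give the relative extent of phosphate ester formation.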

Blood [2] = experiment: Drug metabolism in BALB/c mouse blood assessed as formation of phosphate ester metabolite at 10 mg/kg administered through oral gavage after 24 hrs by LC/MS/MS analysis; format: ADME, organism-based; conditions: in vivo
Outline: (§1)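 Mouse PK study: alcohol prodrug given orally at 10 mg/kg, and formation of the phosphate metabolite in blood measured.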

Mus musculus [3] = experiment: Reduction of blood lymphocyte level in BALB/c mouse at 1 mg/kg administered through oral gavage after 24 hrs by hematology analysis; format: functional; set-up: scale not given: the % may be the effect or the level left
Outline: (§2)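 Mice given a single oral 1 mg/kg dose; circulating lymphocytes counted 24 h later as the pharmacodynamic marker.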

Blood [4] = experiment: Drug metabolism in BALB/c mouse blood assessed as formation of phosphate ester metabolite at 10 mg/kg administered through oral gavage after 4 hrs by LC/MS/MS analysis; format: ADME, organism-based; conditions: in vivo; outline: as §1
Mus musculus [5] = experiment: Reduction in IL2 gene expression in SCID mouse with CD45RBhiCD4+ T-cell transfer-induced colitis model of inflammatory bowel disease at 5 mg/kg, po dosed every other day for 5 weeks by RT-PCR method; format: functional; conditions: 840 h
Outline: (§3)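 CD45RBhiCD4+ T-cell transfer colitis in mice; oral alternate-day dosing for 5 weeks, compared with vehicle. Read-outs: body weight, colon length, histological colon inflammation and tissue damage, and colon gene expression by RT-PCR (IFN-γ, IL-2, CD4, B220, CD11b, Fcgr4, Ifit1, OASL2).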

Mus musculus [6] = experiment: Reduction in Fcgr4 gene expression in SCID mouse with CD45RBhiCD4+ T-cell transfer-induced colitis model of inflammatory bowel disease at 5 mg/kg, po dosed every other day for 5 weeks by RT-PCR method; format: functional; conditions: 840 h; outline: as §3
Mus musculus [7] = experiment: Reduction in IFNgamma gene expression in SCID mouse with CD45RBhiCD4+ T-cell transfer-induced colitis model of inflammatory bowel disease at 5 mg/kg, po dosed every other day for 5 weeks by RT-PCR method; format: functional; conditions: 840 h; outline: as §3
Mus musculus [8] = experiment: Reduction in B220 gene expression in SCID mouse with CD45RBhiCD4+ T-cell transfer-induced colitis model of inflammatory bowel disease at 5 mg/kg, po dosed every other day for 5 weeks by RT-PCR method; format: functional; conditions: 840 h; outline: as §3
Mus musculus [9] = experiment: Reduction in lymphocyte level in BALB/c mouse assessed as blood lymphocyte level at 0.5 mg/kg, po after 24 hrs by hematology analysis (reference value: 5.13 to 8.02 10^3/mm3); format: functional
Mus musculus [10] = experiment: Reduction in OASL2 gene expression in SCID mouse with CD45RBhiCD4+ T-cell transfer-induced colitis model of inflammatory bowel disease at 5 mg/kg, po dosed every other day for 5 weeks by RT-PCR method; format: functional; conditions: 840 h; outline: as §3
Mus musculus [11] = experiment: Induction of colon length shortening in SCID mouse with CD45RBhiCD4+ T-cell transfer-induced colitis model of inflammatory bowel disease at 1 mg/kg, po dosed daily for 5 weeeks; format: functional, organism-based
Outline: (§4)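 CD45RBhiCD4+ T-cell transfer colitis in mice; oral dosing at 1 mg/kg/day for 5 weeks, compared with vehicle. Read-outs: body weight, colon length, and colon gene expression by RT-PCR (IFN-γ, IL-2, CD4, B220, CD11b, Fcgr4, Ifit1, OASL2).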

Mus musculus [12] = experiment: Pulmonary toxicity in BALB/c mouse assessed as BAL protein levels at 30 mg/kg, po after 24 by hematology analysis (reference value: 8.2 to 8.3 mg/dL); format: organism-based; conditions: in vivo
Mus musculus [13] = experiment: Pulmonary toxicity in BALB/c mouse assessed as BAL protein levels at 10 mg/kg, po after 24 by hematology analysis (reference value: 8.2 to 8.3 mg/dL); format: organism-based; conditions: in vivo
Mus musculus [14] = experiment: Pulmonary toxicity in BALB/c mouse assessed as BAL protein levels at 0.5 mg/kg, po after 24 by hematology analysis (reference value: 8.2 to 8.3 mg/dL); format: organism-based; conditions: in vivo
Mus musculus [15] = experiment: Reduction in body weight loss in SCID mouse with CD45RBhiCD4+ T-cell transfer-induced colitis model of inflammatory bowel disease at 1 mg/kg, po dosed daily for 5 weeks; format: functional, organism-based; outline: as §4
Mus musculus [16] = experiment: Reduction in lymphocyte level in BALB/c mouse assessed as blood lymphocyte level at 30 mg/kg, po after 24 hrs by hematology analysis (reference value: 5.13 to 8.02 10^3/mm3); format: functional
Mus musculus [17] = experiment: Reduction in CD4 gene expression in SCID mouse with CD45RBhiCD4+ T-cell transfer-induced colitis model of inflammatory bowel disease at 5 mg/kg, po dosed every other day for 5 weeks by RT-PCR method; format: functional; conditions: 840 h; outline: as §3
Mus musculus [18] = experiment: Reduction in CD11b gene expression in SCID mouse with CD45RBhiCD4+ T-cell transfer-induced colitis model of inflammatory bowel disease at 5 mg/kg, po dosed every other day for 5 weeks by RT-PCR method; format: functional; conditions: 840 h; outline: as §3
Mus musculus [19] = experiment: Reduction in Ifit1 gene expression in SCID mouse with CD45RBhiCD4+ T-cell transfer-induced colitis model of inflammatory bowel disease at 5 mg/kg, po dosed every other day for 5 weeks by RT-PCR method; format: functional; conditions: 840 h; outline: as §3
Mus musculus [20] = experiment: Reduction in lymphocyte level in BALB/c mouse assessed as blood lymphocyte level at 10 mg/kg, po after 24 hrs by hematology analysis (reference value: 5.13 to 8.02 10^3/mm3); format: functional
Mus musculus [21] = experiment: Reduction in blood lymphocyte level in BALB/c mouse at 1 mg/kg, po after 24 hrs by hematology analysis; format: functional, organism-based; outline: as §2
Heart [22] = experiment: Toxicity in guinea pig heart assessed as reduction in ventricular rate at 1 nM after 10 mins by ECG analysis; format: tissue-based, Cavia porcellus, Cardiac ventricle; conditions: 0.001 µM
Outline: (§5)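 Isolated guinea pig hearts perfused with the phosphate at the stated concentrations; ventricular rate and atrioventricular conduction (third-degree AV block) monitored.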

[23] = Toxicity in human-inducible pluripotent stem cell-derived Cardiomyocyte assessed as reduction in cardiomyocyte beating after 2 hrs; conditions: cardiac muscle cell
Outline: (§6)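 Cultured human iPSC-derived cardiomyocytes expressing S1P1 and S1P3, exposed to a range of concentrations of the phosphate; beating rate measured and the no-effect concentration determined.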

[24] = molecular target: T1, Sphingosine 1-phosphate receptor 4 (Homo sapiens, UniProt O95977); experiment: Agonist activity at human S1P4 receptor by GTPgammaS binding assay; format: functional
T1 sequence (O95977 whole entry): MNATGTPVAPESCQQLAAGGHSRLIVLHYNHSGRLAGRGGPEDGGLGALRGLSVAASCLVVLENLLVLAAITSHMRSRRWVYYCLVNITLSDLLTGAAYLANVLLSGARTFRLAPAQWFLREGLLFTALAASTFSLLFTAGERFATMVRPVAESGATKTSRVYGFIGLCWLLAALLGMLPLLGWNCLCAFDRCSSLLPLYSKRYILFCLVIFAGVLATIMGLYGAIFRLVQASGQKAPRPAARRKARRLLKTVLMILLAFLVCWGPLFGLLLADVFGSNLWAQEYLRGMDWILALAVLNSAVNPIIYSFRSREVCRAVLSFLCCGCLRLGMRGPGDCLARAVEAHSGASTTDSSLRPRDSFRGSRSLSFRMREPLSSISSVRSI

Heart [25] = experiment: Toxicity in guinea pig heart assessed as third degree AV block at 1 nM after 10 mins by ECG analysis; format: tissue-based, Cavia porcellus; conditions: 0.001 µM; outline: as §5
[26] = Toxicity in human-inducible pluripotent stem cell-derived Cardiomyocyte assessed as reduction in cardiomyocyte beating at 1 nM after 2 hrs; set-up: scale not given: the % may be the effect or the level left; conditions: cardiac muscle cell, 0.001 µM; outline: as §6
Mus musculus [27] = experiment: Reduction of blood lymphocyte level in BALB/c mouse administered through oral gavage after 24 hrs by hematology analysis; format: functional, organism-based
[28] = Toxicity in human-inducible pluripotent stem cell-derived Cardiomyocyte assessed as reduction in cardiomyocyte beating at 0.1 nM after 2 hrs; conditions: cardiac muscle cell, 0.0001 µM; outline: as §6
Heart [29] = experiment: Toxicity in guinea pig heart assessed as reduction in ventricular rate at 100 nM after 10 mins by ECG analysis; format: tissue-based, Cavia porcellus, Cardiac ventricle; conditions: 0.1 µM; outline: as §5
Heart [30] = experiment: Toxicity in guinea pig heart assessed as third degree AV block at 300 nM after 10 mins by ECG analysis; format: tissue-based, Cavia porcellus; conditions: 0.3 µM; outline: as §5

CCCCCCC1CCc2cc(C3CCC(N)(CO)C3)ccc2C1 (stereo in doubt; 3a)
Ratio [1]: 0.07
Drug metabolism (Blood [2]): 14 nM
Activity (Mus musculus [3]): 12%
Drug metabolism (Blood [4]): < 9.8 nM

CCCCCCCCc1ccc(CCC(N)(CO)CO)cc1 [FINGOLIMOD]
inhibition in vivo at 5 mg/kg (Mus musculus [5]): 68%
inhibition in vivo at 5 mg/kg (Mus musculus [6]): 25%
inhibition in vivo at 5 mg/kg (Mus musculus [7]): 30%
inhibition in vivo at 5 mg/kg (Mus musculus [8]): 55%
Activity (Mus musculus [9]): 1.28 ×10³ /mm3
inhibition in vivo at 5 mg/kg (Mus musculus [10]): 7%
Activity (Mus musculus [11]): Active
Activity (Mus musculus [12]): 71 mg/dL
Activity (Mus musculus [13]): 34.2 mg/dL
Activity (Mus musculus [14]): 7.5 mg/dL
inhibition (Mus musculus [15]): Active
Activity (Mus musculus [16]): 0.29 ×10³ /mm3
inhibition in vivo at 5 mg/kg (Mus musculus [17]): 60%
inhibition in vivo at 5 mg/kg (Mus musculus [18]): 45%
inhibition in vivo at 5 mg/kg (Mus musculus [19]): 16%
Activity (Mus musculus [20]): 0.92 ×10³ /mm3

CCCCCCC1CCc2cc(C3CCC(N)(CO)C3)ccc2C1 (stereo in doubt; 3h)
Ratio [1]: 0.17
Activity (Mus musculus [3]): 60%

CCCCCCC1CCc2cc(C3CCC(N)(CO)C3)ccc2C1 (stereo in doubt; 3b)
Activity (Mus musculus [21]): Active

CCCCCCCCc1ccc(CCC(N)(CO)COP(=O)(O)O)cc1 (stereo not drawn)
Activity (Heart [22]): 32 bpm
Activity [23]: Dose-dependent effect
EC50 [24]: 0.09 nM
Activity (Heart [25]): Toxic
Activity [26]: 35%
EC50 (Mus musculus [27]): 5.6 nM
ED50 (Mus musculus [27]; po): 0.017 mg/kg
Activity [28]: Non-toxic

CCc1cc(/C(C)=N/OCc2ccc(C3CCCCC3)c(C(F)(F)F)c2)ccc1CN1CC(C(=O)O)C1 [SIPONIMOD]
Activity (Heart [29]): Toxic
Activity (Heart [30]): Toxic
